The term EC50 denotes the concentration giving half of the maximal effect. As a reminder, the IC50 is the concentration that inhibits the measured activity by half.

These results are taken from paper PMC6620028 (Cancer cell, 2019).

Data set [1] relates to AML and other cancers. To be noted: early phase clinical trials against AML and other cancers, ref Arrillaga-Romany et al., 2017, Kline et al., 2016, Stein et al.; cited from earlier work.
Data set [2] has as its system normal hematopoietic cells. As to the kind of experiment: Effect on normal hematopoietic cells. The note with it: 72 hr.
Data set [3] relates to OCI-AML2, OCI-AML3, TEX, Z138, HCT-116, HeLa, OC316, SUM159 cells. Nature of the data set: Growth and viability of leukemia, lymphoma and solid tumor cell lines. To be noted: 72 hr. Type of data set: cell-based, human.
The subject of data set [4] is CLPP+/+ T-REx HEK293 cells. Nature of the data set: Alamar blue viability, CLPP+/+ T-REx HEK293. Type of data set: cell-based, human. The note with it: T-REx HEK293, 72 hr. On the technique in general: Alamar Blue is a resazurin reagent that responds to reducing activity.
The target of data set [5] is endogenous ClpP in OCI-AML2 (Homo sapiens, UniProt Q16740). As to the kind of experiment: Cellular thermal shift assay. Type of data set: cell-based. To be noted: at concentrations associated with activation in the enzymatic assays.
Data set [6] concerns the target recombinant D190A ClpP (Homo sapiens, UniProt Q16740, D190A). As to the kind of experiment: D190A ClpP enzymatic assays. To be noted: peptide or protein substrates. Type of data set: biochemical.
The target of data set [7] is T1, human ClpP (recombinant WT) (Homo sapiens, UniProt Q16740). Nature of the data set: ClpP Ac-Phe-hArg-Leu-ACC fluorogenic peptide cleavage assay. Type of data set: biochemical. The note with it: read-out: EC50, ClpP cleavage of Ac-Phe-hArg-Leu-ACC; without ClpX.
Data set [8] concerns ONC201-resistant Z138 cells (ONC-R Z138). As to the kind of experiment: Growth and viability, ONC201-resistant Z138. Type of data set: cell-based, human. The note with it: ONC-R Z138 compared with parental Z138.
Data set [9] addresses T1, human ClpP (recombinant WT). Nature of the data set: ClpP Clptide fluorogenic peptide cleavage assay. Type of data set: biochemical. To be noted: read-out: EC50, ClpP cleavage of FAPHMALVPC (Clptide); without ClpX.
Data set [10] has the same target. As to the kind of experiment: ClpP FITC-casein degradation, cell-free fluorescence assay. To be noted: positive cooperativity. Type of data set: biochemical.
Data set [11] deals with ClpP (Homo sapiens, UniProt Q16740). Nature of the data set: Gel-based α-casein degradation assay. To be noted: 3 hr, without ClpX. Type of data set: biochemical.
The test system of data set [12] is Z138 cells with WT ClpP overexpression. As to the kind of experiment: Z138 xenograft with WT ClpP overexpression. Type of data set: in vivo, NSG mice. The note with it: ONC212 50 mg/kg every other day, oral gavage, WT ClpP group. In short, it runs like this:
(§1)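 Female NSG mice (n = 7 per group) received two million luciferase-labelled Z138 cells transfected with a WT or D190A mutant CLPP-overexpressing vector. Engraftment was confirmed by bioluminescence imaging on day 9 post-transplantation. Test compound (50 mg/kg) or water vehicle was then given by oral gavage every other day until moribund. Tumour burden was followed weekly by IVIS luminescence until day 31, and survival was recorded.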

Data set [13] concerns Z138 cells with D190A ClpP overexpression. As to the kind of experiment: Z138 xenograft with D190A ClpP overexpression. To be noted: ONC212 50 mg/kg every other day, oral gavage; D190A ClpP group. Type of data set: in vivo, NSG mice. In short, it runs like this: as §1
Data set [14] relates to CLPP-/- T-REx HEK293 cells. Nature of the data set: Alamar blue viability, CLPP-/- T-REx HEK293. The note with it: T-REx HEK293, 72 hr. Type of data set: cell-based, human.
Data set [15] has as its system primary AML patient samples. As to the kind of experiment: Apoptosis in primary AML patient samples. Type of data set: cell-based, human. To be noted: 72 hr; including high risk cytogenetics and molecular mutations.
Data set [16] addresses T1, human ClpP (recombinant WT). As to the kind of experiment: ClpP AC-WLA-AMC fluorogenic peptide cleavage assay. Type of data set: biochemical. The note with it: read-out: EC50, ClpP cleavage of AC-WLA-AMC; without ClpX.
Data set [17] deals with OCI-AML2 cells. Nature of the data set: Alamar blue viability assay, OCI-AML2. Type of data set: cell-based, human. To be noted: read-out: IC50, growth and viability, OCI-AML2, 72-hr exposure.

T1 sequence (Q16740 57-277): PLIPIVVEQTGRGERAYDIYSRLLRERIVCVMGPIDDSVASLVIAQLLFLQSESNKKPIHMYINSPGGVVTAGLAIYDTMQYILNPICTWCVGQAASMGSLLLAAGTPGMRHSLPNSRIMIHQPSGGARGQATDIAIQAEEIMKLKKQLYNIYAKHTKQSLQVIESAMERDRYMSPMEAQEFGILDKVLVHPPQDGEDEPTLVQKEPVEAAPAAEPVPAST
Chain of ClpP (Q16740 57-277): as above
Chain of endogenous ClpP in OCI-AML2 (Q16740 57-277): as above
Chain of recombinant D190A ClpP (Q16740 57-277 D190A): as the sequence (Q16740 57-277) above, with D134A counted along it

`Cc1ccccc1CN1C(=O)C2=C(CCN(Cc3ccccc3)C2)N2CCN=C12` [ONC201]: the “Serious adverse events in clinical trials” value in data set [1] is listed as “without serious adverse events reported yet”. Further, the “Effect on normal hematopoietic cells” value in [2] is listed as “had little effect”. Besides, in [3], the “IC50 values, growth and viability” value is reported as “low micromolar”.
Regarding `O=C1C2=C(CCN(Cc3ccccc3)C2)N2CCN=C2N1Cc1ccc(C(F)(F)F)cc1` [ONC212], the “Effect on normal hematopoietic cells” value in [2] is reported as “had little effect”. Moreover, in [4], the “Growth and viability of CLPP+/+ cells” value was “reduced the growth and viability”. Also, the “Binding of endogenous ClpP in cells (CETSA)” value in [5] is “bound endogenous ClpP”. Moreover, the “Activation of proteolytic activity of D190A ClpP” value in data set [6] is “could not activate proteolytic activity”. Moreover, the concentration giving a half-maximal response (EC50) in data set [7] amounted to 370 nM; in data set [9], 3370 nM; in data set [16], 180 nM. For the same compound, the “Growth and viability / sensitivity of ONC201-resistant Z138 cells” value in data set [8] is reported as “cross-resistant”. Also, the “Hill coefficient (FITC-casein data)” value in [10] was 4.98 ± 0.47. Besides, the “Degradation of α-casein by ClpP (SDS-PAGE)” value in data set [11] was “induced cleavage of α-casein without the need for ClpX”. The “Tumor burden (luciferase, IVIS imaging)” value in [12] was “significantly reduced”. For the same compound, the Median survival in [12] (vehicle 49 days) is 55 days. In addition, the “Tumor burden / anti-tumor activity (luciferase, IVIS imaging)” value in data set [13] was “no discernable anti-tumor activity”. Besides, the “IC50 values, growth and viability” value in data set [3] is “nanomolar range”. Moreover, the “Growth and viability of CLPP-/- cells” value in data set [14] was “but not CLPP^−/− cells”. Moreover, the “Apoptosis in primary AML patient samples” value in data set [15] was “induced apoptosis”.
As for `COc1cccc2c1C(=O)c1c(O)c3c(c(O)c1C2=O)C[C@@](O)(C(=O)CO)C[C@@H]3O[C@H]1C[C@H](N)[C@H](O)[C@H](C)O1` [adriamycin], in data set [8], the “Growth and viability / sensitivity of ONC201-resistant Z138 cells” value is reported as “retained similar sensitivity”.
On the same count and under the same terms, as for `CC[C@]1(O)C[C@H]2CN(CCc3c([nH]c4ccccc34)[C@@](C(=O)OC)(c3cc4c(cc3OC)N(C=O)[C@H]3[C@@](O)(C(=O)OC)[C@H](OC(C)=O)[C@]5(CC)C=CCN6CC[C@]43[C@@H]65)C2)C1` [vincristine], the entry is “retained similar sensitivity”.
For Acyldepsipeptide 1 [ADEP1], the IC50 in data set [17] amounted to 50000 nM.
